Laboratory results published in publication PMC9049079 (RSC Advances, 2020).

Tests used:
[1] = molecular target: T1, α-Glucosidase from Saccharomyces cerevisiae (Saccharomyces cerevisiae, UniProt P53341); test: Fluorescence quenching of α-glucosidase; type: binding; conditions: for Kq (quenching rate constant): Kq = KSV/τ0, τ0 = 10^−8 s; for Kd: K a (binding constant); for ΔG°: ΔG = ΔH − TΔS
How it was run: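 Intrinsic fluorescence quenching: enzyme at 6.96 × 10−2 μM, titrated with test compound (0–1.10 μM final), 5 min equilibration, at 298, 304 and 310 K. Excitation 280 nm, emission 290–500 nm, slits 2.5 nm. Buffer (pH 6.8) and compound blanks were subtracted, with inner-filter correction from absorbance. KSV from linear F0/F vs [Q]. Ka and n from double-log plot. ΔH/ΔS from van't Hoff; ΔG = ΔH − TΔS.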

[2] = molecular target: T1, α-Glucosidase from Saccharomyces cerevisiae; test: α-Glucosidase inhibition assay; type: biochemical
[3] = molecular target: T1, α-Glucosidase from Saccharomyces cerevisiae; test: Inhibitory kinetic analysis; type: biochemical
How it was run: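 Enzyme in 100 mM phosphate buffer pH 6.8 at 37 °C with varied pNPG and test compound at 0, 2, 4, 6, 10 μM. Reversibility was tested as rate vs enzyme at 1.35–5.40 × 10−2 μM final. Lineweaver–Burk plots used enzyme at 6.96 × 10−2 μM. Ki came from nonlinear regression to competitive, non-competitive and mixed models. Mean ± SD, n = 3.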

[4] = van't Hoff plot, 298, 304 and 310 K

T1 sequence (P53341 whole entry): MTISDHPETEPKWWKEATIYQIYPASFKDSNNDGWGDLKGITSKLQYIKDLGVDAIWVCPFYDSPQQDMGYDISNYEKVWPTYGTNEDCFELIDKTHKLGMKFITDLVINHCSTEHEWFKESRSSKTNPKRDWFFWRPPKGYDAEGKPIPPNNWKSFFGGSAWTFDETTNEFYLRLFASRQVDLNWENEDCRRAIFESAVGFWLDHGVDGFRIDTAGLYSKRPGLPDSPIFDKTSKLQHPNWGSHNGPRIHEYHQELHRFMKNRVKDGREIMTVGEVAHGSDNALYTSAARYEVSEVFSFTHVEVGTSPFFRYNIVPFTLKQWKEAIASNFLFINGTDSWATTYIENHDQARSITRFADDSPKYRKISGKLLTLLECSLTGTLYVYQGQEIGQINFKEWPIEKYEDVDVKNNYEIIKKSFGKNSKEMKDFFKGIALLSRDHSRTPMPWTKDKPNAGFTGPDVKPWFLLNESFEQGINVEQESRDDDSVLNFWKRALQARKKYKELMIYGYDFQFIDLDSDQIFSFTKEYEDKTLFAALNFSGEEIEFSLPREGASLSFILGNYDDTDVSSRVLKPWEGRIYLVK

Question: How did the “Kq (quenching rate constant)” value ([1]; 298 K) turn out when `Oc1cc(O)cc(/C=C/c2ccc(O)c(O)c2)c1` [piceatannol, Piceatannol] was run?
Answer: 5.02e+13 M⁻¹ s⁻¹

Question: And the “Kq (quenching rate constant)” value ([1]; 304 K)?
Answer: 7.01e+13 M⁻¹ s⁻¹

Question: What about the “Kq (quenching rate constant)” value ([1]; 310 K) of the same compound?
Answer: 1.604e+14 M⁻¹ s⁻¹

Question: What about the Kd ([1]; T 298 K) of the same compound?
Answer: 2030 nM

Question: What about the Kd ([1]; T 304 K) of the same compound?
Answer: 1380 nM

Question: What about the Kd ([1]; T 310 K) of the same compound?
Answer: 739 nM

Question: What about the “K SV (Stern–Volmer quenching constant)” value ([1]; T 298 K) of the same compound?
Answer: 5.02 ± 0.039 ×10^5 L mol^−1

Question: What about the “n (number of binding sites per α-glucosidase molecule)” value ([1]; T 298 K) of the same compound?
Answer: 1.17 ± 0.057

Question: What about the “ΔG°” value ([1]; T 298 K) of the same compound?
Answer: -7.741 ± 2.3 kcal/mol

Question: And the “K SV (Stern–Volmer quenching constant)” value ([1]; T 304 K)?
Answer: 7.01 ± 0.032 ×10^5 L mol^−1

Question: What about the “n (number of binding sites per α-glucosidase molecule)” value ([1]; T 304 K) of the same compound?
Answer: 1.16 ± 0.045

Question: And the “ΔG°” value ([1]; T 304 K)?
Answer: -8.207 ± 2.3 kcal/mol

Question: What about the “K SV (Stern–Volmer quenching constant)” value ([1]; T 310 K) of the same compound?
Answer: 16.04 ± 0.049 ×10^5 L mol^−1

Question: What about the “n (number of binding sites per α-glucosidase molecule)” value ([1]; T 310 K) of the same compound?
Answer: 1.32 ± 0.017

Question: What about the “ΔG°” value ([1]; T 310 K) of the same compound?
Answer: -8.676 ± 2.3 kcal/mol

Question: What about the “ΔH°” value [1, 4] of the same compound?
Answer: 15.43 ± 2.31 kcal/mol

Question: What about the “ΔS°” value [1, 4] of the same compound?
Answer: 325.31 ± 31.80 J mol^−1 K^−1

Question: What about the IC50 [2] of the same compound?
Answer: 4390 ± 740 nM

Question: And the Ki [3]?
Answer: 5380 ± 240 nM

Question: And the “type of inhibition (mechanism)” value ([3]; Lineweaver–Burk plots, piceatannol 0-10 μM)?
Answer: non-competitive

Question: What about the reversibility of inhibition ([3]; plots of υ versus [α-glucosidase], piceatannol 0-10 μM) of the same compound?
Answer: reversible
